In data set [1] the test system is rat primary hippocampal neurons. The experiment in a line: Dendritic spine morphology, DiI staining. The following applies: for induction of dendritic varicosities: 3 μM peptide, 72 h. The format is cell-based.
A short description of data set [2]: Electron microscopy of fibril formation in DMEM. The format is physicochemical. The following applies: 10 μM peptide, 37°C. In short, it runs like this: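 Peptide was dissolved in 60 mM NaOH, diluted into cell culture medium and sonicated 1 min. It was then incubated at 10 μM in DMEM without serum or cells at 37°C. Morphology was examined by electron microscopy periodically over several days, including 24 and 48 h.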

The nature of data set [3]: CD spectroscopy of conformational transition in phosphate buffer. It counts as physicochemical. The following applies: 10 μM peptide, 10 mM sodium phosphate pH 7.4, 25°C; for appearance of the solution at 48–72 h of incubation: agitation; for kinetics of conformational transition by CD, in words: agitation 200 rev./min. The essentials: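 HFIP-treated peptide films were dissolved in 60 mM NaOH, diluted with water, sonicated 1 min, then diluted with 20 mM sodium phosphate (pH 7.4) to 10 μM. Samples were incubated at 25°C with orbital agitation at 200 rev./min. CD spectra (190–260 nm, 1-mm path) were taken every 2 h for 12 h, then at 24, 48 and 72 h, and background-subtracted. Three independent experiments were run.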

Data set [4] is described as follows: Electron microscopy of fibril formation in phosphate buffer. The format is physicochemical. The following applies: sodium phosphate pH 7.4, 25°C, 96 h. The essentials: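 HFIP-treated peptide was dissolved in 60 mM NaOH, sonicated and diluted in sodium phosphate (pH 7.4). It was incubated at 25°C with orbital agitation at 200 rev./min. Aliquots were applied to glow-discharged carbon-coated Formvar grids for 20 min, fixed in 2.5% glutaraldehyde for 4 min, stained with 1% uranyl acetate for 3 min, air-dried and imaged by TEM. Three independent experiments were run.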

A short description of data set [5]: CD spectroscopy of conformational transition in DMEM. The following applies: 10 μM peptide, 37°C. The format is physicochemical. The essentials: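 Peptide was dissolved in 60 mM NaOH, diluted into cell culture medium and sonicated 1 min. It was then incubated at 10 μM in DMEM without serum or cells at 37°C. Conformation was followed by CD periodically over several days.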

As for “Aβ42: Aβ (amyloid β-protein) comprising 42 amino acids, wild-type”, the “induction of dendritic varicosities” value in data set [1] was “abundant varicosities”. Further, in data set [1] (10 μM peptide, initial experiments), the “effect at 10 μM in the dendritic spine assay” value is “overt cell death”. Further, in data set [2], the “time by which the fibrillation process appeared complete (electron microscopy)” value was not above 24 h.

Regarding [Met(O2)^35]Aβ40 [Aβ40-sulfone], the “appearance of the solution at 48–72 h of incubation” value in data set [3] is listed as “free of particulate material or precipitates”.

[Met(O2)^35]Aβ42 [Aβ42-sulfone]: in data set [1], the “induction of dendritic varicosities” value is “abundant varicosities”. The “kinetics of conformational transition by CD, in words” value in data set [3] is given as “behaved similarly to WT Aβ42”. The “time by which the fibrillation process appeared complete (electron microscopy)” value in data set [2] was not above 24 h.

Regarding [Met(O)^35]-Aβ42 [Aβ42-sulfoxide], in data set [1], the “induction of dendritic varicosities” value was “little induction of varicosities”. In data set [3], the “kinetics of conformational transition by CD, in words” value is on record as “did not change during the first 24 h”.

Turning to [Met(O)^35]Aβ40 [Aβ40-sulfoxide], the “appearance of the solution at 48–72 h of incubation” value in data set [3] is given as “free of particulate material or precipitates”. For the same substance, the “abundance of fibrils by electron microscopy” value in data set [4] is “scarce relative to those of WT Aβ40 or Aβ40-sulfone”. Moreover, in data set [5], the “kinetics of conformational transition by CD in medium, in words” value is “somewhat slower”.

These data come from article PMC5767168 (The Biochemical journal, 2011).
